Key:
[1] = Antiproliferative activity against rat HSC-T6 cells assessed as reduction in cell viability; format: functional, cell-based
Method in brief: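 Immortalized rat hepatic stellate line HSC-T6. Viability was measured by a procedure from earlier work, and IC50 values were derived from it. Epigallocatechin-3-gallate was the positive control.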

[2] = Induction of apoptosis in rat HSC-T6 cells assessed as viable cells at 1 uM after 48 hrs using annexin-V/PI double staining by flow cytometry (reference value: 99.2 %); format: functional; details: HSC-T6, 48 h, read-out: Activity
[3] = Induction of apoptosis in rat HSC-T6 cells assessed as early apoptotic cells at 1 uM after 48 hrs using annexin-V/PI double staining by flow cytometry (reference value: 0.150 %); format: functional
[4] = Induction of apoptosis in rat HSC-T6 cells assessed as late apoptotic cells at 1 uM after 48 hrs using annexin-V/PI double staining by flow cytometry (reference value: 0.130 %); format: functional
[5] = Induction of apoptosis in rat HSC-T6 cells assessed as necrotic cells at 1 uM after 48 hrs using annexin-V/PI double staining by flow cytometry (reference value: 0.550 %); format: functional
[6] = Induction of apoptosis in rat HSC-T6 cells assessed as viable cells at 3 uM after 48 hrs using annexin-V/PI double staining by flow cytometry (reference value: 99.2 %); format: functional; details: HSC-T6, 48 h, read-out: Activity
[7] = Induction of apoptosis in rat HSC-T6 cells assessed as early apoptotic cells at 3 uM after 48 hrs using annexin-V/PI double staining by flow cytometry (reference value: 0.150 %); format: functional
[8] = Induction of apoptosis in rat HSC-T6 cells assessed as late apoptotic cells at 3 uM after 48 hrs using annexin-V/PI double staining by flow cytometry (reference value: 0.130 %); format: functional
[9] = Induction of apoptosis in rat HSC-T6 cells assessed as necrotic cells at 3 uM after 48 hrs using annexin-V/PI double staining by flow cytometry (reference value: 0.550 %); format: functional

| Compound | IC50 [1] [µM] | further results |
| --- | --- | --- |
| C[C@@H]1Oc2cc3oc4c5c(c(O)cc4c(=O)c3c(O)c2C1(C)C)OC(C)(C)C=C5 | 15.9 |  |
| CC1(C)C=Cc2cc(C(=O)c3cccc(O)c3)c(O)c(O)c2O1 | 7.1 |  |
| C=CC(C)(C)c1c(O)c(CC=C(C)C)c2oc3cc(O)c(O)cc3c(=O)c2c1O [MACLURAXANTHONE B] | 13.3 |  |
| C=CC(C)(C)c1c(OC)c(CC=C(C)C)c2oc3cc(O)c(O)cc3c(=O)c2c1O | 9.7 | viability at 1 µM [2]: 80.8%; Activity [3]: 11.5%; Activity [4]: 2.54%; Activity [5]: 5.19%; viability at 3 µM [6]: 78.8%; Activity [7]: 8.76%; Activity [8]: 5.81%; Activity [9]: 6.67% |
| O=C(O[C@@H]1Cc2c(O)cc(O)cc2O[C@@H]1c1cc(O)c(O)c(O)c1)c1cc(O)c(O)c(O)c1 [EPIGALOCATECHIN GALLATE] | 29.8 |  |
| CC(C)=CCc1c(O)cc(O)c2c(=O)c3c(CC=C(C)C)c(O)ccc3oc12 [GERONTOXANTHONE H] | > 30 |  |
| COc1c2c(c3c(=O)c4ccc(O)c(O)c4oc3c1CC=C(C)C)O[C@H](C)C2(C)C | 14.8 |  |
| COc1c(CC=C(C)C)c(O)c2c(=O)c3cc(O)c(O)cc3oc2c1CC=C(C)C [CUDRATRICUSXANTHONE K] | > 30 |  |
| CC(C)=CCc1c(O)c(O)cc2c(=O)c3c(O)c4c(cc3oc12)OC(C)C4(C)C (centres undefined) [CUDRAXANTHONE M] | 10.4 |  |
| O=c1c2ccc(O)cc2oc2ccc(O)cc12 | > 30 |  |
| CC(C)=CCc1c(O)cc(O)c2c(=O)c3cccc(O)c3oc12 | > 30 |  |
| COc1cc2oc3cc(O)cc(O)c3c(=O)c2cc1OC | > 30 |  |
| C=CC(C)(C)c1c(OC)cc(O)c2c(=O)c3ccc(O)c(O)c3oc12 [ISOCUDRANIAXANTHONE B] | 17.3 |  |
| COc1c2c(c3c(=O)c4cc(O)c(O)cc4oc3c1CC=C(C)C)O[C@@H](C)C2(C)C | 15.2 |  |
| CC1(C)C=Cc2c(cc(O)c3c(=O)c4c5c(ccc4oc23)OC(C)(C)C=C5)O1 | > 30 |  |
| CC1Oc2cc(O)c3c(=O)c4ccc(O)c(O)c4oc3c2C1(C)C (centres undefined) | 13.1 |  |

From ChEMBL document CHEMBL3352135, “Antiproliferative prenylated xanthones and benzophenones from the roots of Cudrania tricuspidata in HSC-T6 cells” (J Nat Prod, 2014)
